Data on 15 compounds can be found in PubChem BioAssay.

The nature of assay [1]: Her2 expression decrease, cell viability multiplex – SKBR3 breast tumor cells, AlphaScreen, ATP viability, primary screen (AID 461;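 active = Her2 level under about 52% in both replicate screens, with viability over 70% of control, limit read from the data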;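 as to Her2 level: lower value means less Her2 protein in the cells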;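 as to viability: percent of carrier control wells set as 100% viability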). Conditions: SKBR3 Her2 protein level, 18-24 h, measured here: SKBR3 viability, ATP luminescence, at 10 µM.
Assay [2] has as its target Receptor tyrosine-protein kinase erbB-2 (Homo sapiens) (UniProt P04626). Described as above. Conditions: 18-24 h, at 10 µM, stronger effect = lower value.
Assay [3] can be described thus: reduced viability of SK-BR-3 breast cancer cells – cell-based, 24 h, human, pilot screen (AID 572;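 active = viability at or below 10% of carrier control in both of two separate runs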;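 also: compound exposure lasted between 18 and 24 h rather than exactly 24 h; 100% = carrier-treated control wells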). The following applies: SK-BR-3 viability, CellTiter-Glo luminescence, at 10 µM, stronger effect = lower value. For orientation: Cellular ATP, detected with luciferase, serves as a proxy for viable cell number.
Assay [4] can be described thus: HUVEC growth inhibition – cell-based, human, primary screen (AID 575;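 active = viability at or below 30% in both replicate assays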;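 also: 100% = median of untreated cell wells with 0.1% DMSO on each plate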). Conditions: HUVEC proliferation, CellTiter-Glo luminescence, 72 h; at 10 µM; stronger effect = lower value. In outline: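 Test system: primary human umbilical vein endothelial cells; medium: endothelial basal medium with 2% FBS plus growth supplements; dosing: 10 µM compound only; times: 72 h treatment at 37 °C; signal: CTG luminescence; read-out: % viability relative to median vehicle-well signal on each plate; control set: vehicle and MePR control wells; plate: 384-well, collagen-coated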

A short description of assay [5]: H69AR cell proliferation blockers – human, duplicate replicates, primary screen (AID 580;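 active = viability at or under a set limit in both replicates, limit being median viability minus 3 SD, cut at about 48% in these data, passing the limit was not always enough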;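 also: 100% = mean luminescence of untreated wells and 0% = no signal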). Conditions: H69AR lung tumor cells viability, ATP luminescence, 72 h; at 10 µM; stronger effect = lower value.
Assay [6] can be described thus: MRP1 drug-resistance reversers in H69AR cells – cell-based, doxorubicin co-treatment, pilot screen (AID 601;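 active = viability loss from added drug above about 55%, and viability with drug at most 40%, in both replicates, limit read from the data, passing the limit was not always enough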). The following applies: CellTiter-Glo, 72 h, at 10 µM; for differential viability (reversal): stronger effect = higher value.
Assay [7] is described as follows: yeast transport mutant growth inhibition pilot in 384-well plates, post-Golgi transport modulator project (AID 636; in the data active = inhibition above about 31%). The following applies: absorbance 615 nm, about 18 h, stronger effect = higher value.
Assay [8] can be described thus: growth suppression of yeast trafficking mutant, preliminary HTS, modulators of trafficking downstream of Golgi apparatus project, 1536-format plate, OD 615 nm (AID 637). Conditions: yeast transport mutant growth, absorbance 615 nm, 18 h; stronger effect = higher value.
The mark [9] stands for this setting: H69AR cells + 2 uM doxorubicin, measured here: viability with 2 uM doxorubicin, stronger effect = lower value.
[10] abbreviates: H69AR cells, compound alone cytotoxicity.

Activity calls are given as the source filed them. Rule as the data show it, unless noted: active = inhibition above about 30%; inactive = the rest.

Receptor tyrosine-protein kinase erbB-2 (Homo sapiens), sequence (P04626 whole entry, looked up): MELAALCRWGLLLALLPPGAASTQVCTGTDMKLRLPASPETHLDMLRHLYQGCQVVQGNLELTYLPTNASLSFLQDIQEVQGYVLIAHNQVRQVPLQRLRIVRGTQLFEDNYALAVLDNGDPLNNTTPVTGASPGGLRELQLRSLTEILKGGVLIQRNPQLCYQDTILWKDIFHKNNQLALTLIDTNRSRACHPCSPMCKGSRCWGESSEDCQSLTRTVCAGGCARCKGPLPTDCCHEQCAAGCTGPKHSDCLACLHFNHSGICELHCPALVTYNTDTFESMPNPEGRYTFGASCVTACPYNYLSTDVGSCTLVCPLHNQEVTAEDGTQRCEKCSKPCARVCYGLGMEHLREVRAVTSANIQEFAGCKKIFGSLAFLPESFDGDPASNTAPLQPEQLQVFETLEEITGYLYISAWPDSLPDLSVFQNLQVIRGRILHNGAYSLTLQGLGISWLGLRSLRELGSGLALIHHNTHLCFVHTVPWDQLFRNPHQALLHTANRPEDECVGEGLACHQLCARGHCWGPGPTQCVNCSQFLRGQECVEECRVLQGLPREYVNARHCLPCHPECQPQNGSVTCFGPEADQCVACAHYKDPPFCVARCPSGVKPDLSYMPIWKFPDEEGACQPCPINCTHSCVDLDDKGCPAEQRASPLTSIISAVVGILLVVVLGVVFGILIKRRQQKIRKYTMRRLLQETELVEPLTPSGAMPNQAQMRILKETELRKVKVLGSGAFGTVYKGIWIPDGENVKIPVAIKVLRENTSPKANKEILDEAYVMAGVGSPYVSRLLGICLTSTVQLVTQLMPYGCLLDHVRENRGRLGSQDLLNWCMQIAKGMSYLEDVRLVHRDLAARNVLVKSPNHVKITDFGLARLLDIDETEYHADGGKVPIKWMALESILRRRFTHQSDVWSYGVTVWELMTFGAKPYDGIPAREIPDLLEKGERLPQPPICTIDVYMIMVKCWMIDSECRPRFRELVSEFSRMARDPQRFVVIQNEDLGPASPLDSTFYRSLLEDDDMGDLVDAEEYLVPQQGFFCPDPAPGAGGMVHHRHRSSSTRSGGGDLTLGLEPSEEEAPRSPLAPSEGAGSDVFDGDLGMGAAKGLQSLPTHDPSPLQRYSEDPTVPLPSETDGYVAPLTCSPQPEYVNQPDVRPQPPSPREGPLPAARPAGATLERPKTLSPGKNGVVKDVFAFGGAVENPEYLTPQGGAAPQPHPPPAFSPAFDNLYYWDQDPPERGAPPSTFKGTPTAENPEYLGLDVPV

Turning to `Cc1nc2sc(C(c3cccc(F)c3)N3CCN(C(=O)c4ccco4)CC3)c(O)n2n1` (stereo not given), the viability (as a rule, a read-out of living cells in per cent, often relative to untreated cells) in assay [1] is 94%; in assay [3] it was 94% (inactive); in assay [4], 120% (inactive); in assay [5], 99.3% (inactive); in assay [6] (setting [9]), 96.7%; in assay [6] (setting [10]), 99.3%. The Her2 level in assay [2] was 109% (inactive). Besides, in assay [6] (H69AR cells + 2 uM doxorubicin), the differential viability (reversal) was 2.58% (inactive). Besides, the inhibition (in general, the drop in the measured response relative to a control, in per cent) was -5% (inactive) in assay [7] and -9.83% (inactive) in assay [8].

With `CN1CCN(c2ncnc3c2cnn3-c2ccc(Cl)cc2)CC1`, the viability in assay [1] was 109%; in assay [3], 109% (inactive); in assay [4] it was 53.6% (inactive); in assay [5] it was 89.3% (inactive); in assay [6] (setting [9]), 88.3%; in assay [6] (setting [10]), 89.3%. Also, the Her2 level in assay [2] was 94% (inactive). The differential viability (reversal) in assay [6] (H69AR cells + 2 uM doxorubicin) was 1.02% (inactive). Also, the inhibition in assay [7] is -0.27% (inactive); in assay [8], 2.5% (inactive).

Regarding `Cn1c(=O)c2c(-c3ccncc3)c3c(nc2n(C)c1=O)-c1ccccc1C3=O`, the viability in assay [1] is 94%; in assay [3] it was 94% (inactive); in assay [4] it was 98.4% (inactive); in assay [5], 95% (inactive); in assay [6] (setting [9]), 92%; in assay [6] (setting [10]) it was 95%. In addition, the Her2 level in assay [2] was 104% (inactive). Also, in assay [6] (H69AR cells + 2 uM doxorubicin), the differential viability (reversal) is 2.95% (inactive). For the same compound, the inhibition in assay [7] was -1.6% (inactive); in assay [8] it was 9.37% (inactive).

On to `CCCCOC(=O)C1=C(C)Nc2ncnn2C1c1cccc(OC)c1OC` (stereo not given), for which the viability in assay [1] is 81.5%; in assay [3], 81.5% (inactive); in assay [4], 95% (inactive); in assay [5], 88.5% (inactive); in assay [6] (setting [9]), 80.7%; in assay [6] (setting [10]), 88.5%. Also, the Her2 level in assay [2] is 65.5% (inactive). Further, the differential viability (reversal) in assay [6] (H69AR cells + 2 uM doxorubicin) was 7.84% (inactive). For the same compound, the values for the inhibition in assay [7] and in assay [8] were -5.13% (inactive) and -3.33% (inactive), respectively.

On to `CCc1nc(N[C@@H](Cc2c[nH]c3ccccc23)C(=O)O)c2oc3ccccc3c2n1`, for which the viability in assay [1] is 100%; in assay [3] it was 100% (inactive); in assay [4], 71.7% (inactive); in assay [5], 82.1% (inactive); in assay [6] (setting [9]), 96.7%; in assay [6] (setting [10]) it was 82.1%. Moreover, in assay [2], the Her2 level is 81% (inactive). The differential viability (reversal) in assay [6] (H69AR cells + 2 uM doxorubicin) was -14.6% (inactive). In addition, the results for the inhibition in assay [7] and in assay [8] were -5.07% (inactive) and -3.44% (inactive), respectively.

On to `COc1cccc(OCCOCCN(C)CCO)c1`, for which the viability in assay [1] was 124%; in assay [3] it was 124% (inactive); in assay [4] it was 84.4% (inactive); in assay [5], 97.3% (inactive); in assay [6] (setting [9]) it was 89.6%; in assay [6] (setting [10]), 97.3%. Also, in assay [2], the Her2 level was 124% (inactive). In addition, in assay [6] (H69AR cells + 2 uM doxorubicin), the differential viability (reversal) was 7.71% (inactive). Besides, the inhibition in assay [7] was -4.93% (inactive); in assay [8], -1.45% (inactive).

On to `COc1ccc2c(=O)c3c(=O)n(Cc4ccco4)c(-c4cc(OC)c(OC)c(OC)c4)nc3oc2c1`, for which the viability in assay [1] was 67%; in assay [3], 67% (inactive); in assay [4] it was 67.9% (inactive); in assay [5], 36.1% (active); in assay [6] (setting [9]) it was 37.8%; in assay [6] (setting [10]) it was 36.1%. In assay [2], the Her2 level was 82.5% (inactive). Moreover, in assay [6] (H69AR cells + 2 uM doxorubicin), the differential viability (reversal) was -1.67% (inactive). Further, the inhibition in assay [7] is -2.53% (inactive); in assay [8] it was -10% (inactive).

On to `CCOC(=O)C1=C(C)NC(=O)C(C#N)C1c1ccco1` (stereo not given), for which the viability is 104% in assay [1]; 104% (inactive) in assay [3]; 92.6% (inactive) in assay [4]; 90% (inactive) in assay [5]; 90.6% in assay [6] (setting [9]); 90% in assay [6] (setting [10]). Further, the Her2 level in assay [2] is 85% (inactive). For the same compound, the differential viability (reversal) in assay [6] (H69AR cells + 2 uM doxorubicin) is -0.555% (inactive). The values for the inhibition in assay [7] and in assay [8] were -4.8% (inactive) and -1.31% (inactive), respectively.

Take `CCOc1ccccc1C(=O)NCC(=O)OCC(=O)N1C(C)CCCC1C` (stereo not given): the viability in assay [1] was 98.5%; in assay [3], 98.5% (inactive); in assay [4] it was 102% (inactive); in assay [5], 103% (inactive); in assay [6] (setting [9]) it was 93.4%; in assay [6] (setting [10]) it was 103%. Besides, the Her2 level in assay [2] is 89% (inactive). The differential viability (reversal) in assay [6] (H69AR cells + 2 uM doxorubicin) is 9.78% (inactive). Besides, the results for the inhibition in assay [7] and in assay [8] were -3.77% (inactive) and -3.02% (inactive), respectively.

Take `Cc1ccc(NC(=O)CSc2nnc(CCCCCNC(=O)OC(C)(C)C)o2)c(C)c1`: the viability is 112% in assay [1]; 112% (inactive) in assay [3]; 88.6% (inactive) in assay [4]; 93.2% (inactive) in assay [5]; 91.4% in assay [6] (setting [9]); 93.2% in assay [6] (setting [10]). For the same compound, in assay [2], the Her2 level was 87% (inactive). For the same compound, the differential viability (reversal) in assay [6] (H69AR cells + 2 uM doxorubicin) was 1.79% (inactive). In addition, the inhibition in assay [7] was 1.71% (inactive); in assay [8], 1.29% (inactive).

`C#CC1(O)CC(C)N(C)C(C)C1` (stereo not given): the viability in assay [1] was 105%; in assay [3], 105% (inactive); in assay [4], 85.3% (inactive); in assay [5], 91.9% (inactive); in assay [6] (setting [9]), 78.3%; in assay [6] (setting [10]) it was 91.9%. The Her2 level in assay [2] was 85% (inactive). Moreover, in assay [6] (H69AR cells + 2 uM doxorubicin), the differential viability (reversal) is 13.6% (inactive). The inhibition is -4.55% (inactive) in assay [7] and -4.6% (inactive) in assay [8].

`O=C(NCC1CCCO1)c1cccc(N2C(=O)C3C4C=CC(C4)C3C2=O)c1` (stereo not given): the viability is 110% in assay [1]; 110% (inactive) in assay [3]; 98.4% (inactive) in assay [4]; 100% (inactive) in assay [5]; 89.8% in assay [6] (setting [9]); 100% in assay [6] (setting [10]). Further, the Her2 level in assay [2] is 94% (inactive). Besides, the differential viability (reversal) in assay [6] (H69AR cells + 2 uM doxorubicin) is 10.3% (inactive). The inhibition was -6.4% (inactive) in assay [7] and -9.84% (inactive) in assay [8].

Regarding `CC(C)(C)c1ccc(O)c(N)c1`, the viability in assay [1] is 86%; in assay [3] it was 86% (inactive); in assay [4] it was 106% (inactive); in assay [5] it was 94.2% (inactive); in assay [6] (setting [9]), 95.1%; in assay [6] (setting [10]) it was 94.2%. Further, the Her2 level in assay [2] is 93.5% (inactive). The differential viability (reversal) in assay [6] (H69AR cells + 2 uM doxorubicin) was -0.85% (inactive). Besides, the inhibition in assay [7] was -5.21% (inactive); in assay [8] it was -3.33% (inactive).

For `O=C(COn1nnc2ccc(C(F)(F)F)cc21)Nc1nnc(-c2ccccc2)o1`, the viability is 87% in assay [1]; 87% (inactive) in assay [3]; 68.2% (inactive) in assay [4]; 97.8% (inactive) in assay [5]; 82.3% in assay [6] (setting [9]); 97.8% in assay [6] (setting [10]). In assay [2], the Her2 level is 92.5% (inactive). In addition, the differential viability (reversal) in assay [6] (H69AR cells + 2 uM doxorubicin) was 15.5% (inactive). In addition, the inhibition in assay [7] is -7.76% (inactive); in assay [8] it was -3.27% (inactive).

As to `CCC(C(=O)Nc1ccccc1C(=O)N1CCCC1)N1C(=O)c2ccccc2C1=O` (stereo not given), the viability in assay [1] is 96.5%; in assay [3], 96.5% (inactive); in assay [4], 78.3% (inactive); in assay [5], 102% (inactive); in assay [6] (setting [9]), 95.8%; in assay [6] (setting [10]), 102%. Besides, the Her2 level in assay [2] was 88% (inactive). The differential viability (reversal) in assay [6] (H69AR cells + 2 uM doxorubicin) is 5.91% (inactive). Moreover, the inhibition in assay [7] was -3.29% (inactive); in assay [8], -4.83% (inactive).
